Experimental data from ChEMBL document CHEMBL4346653, “A2B Adenosine Receptor Antagonists with Picomolar Potency” (J Med Chem, 2019).

What was measured:
Adenosine receptor A3 = biological target: T1, Adenosine receptor A3 (Homo sapiens, UniProt P0DMS8); experiment: Displacement of [3H]PSB-11 from recombinant human A3 adenosine receptor expressed in CHO cell membranes measured after 45 mins in presence of adenosine deaminase by liquid scintillation counting method
T1 sequence (P0DMS8 whole entry): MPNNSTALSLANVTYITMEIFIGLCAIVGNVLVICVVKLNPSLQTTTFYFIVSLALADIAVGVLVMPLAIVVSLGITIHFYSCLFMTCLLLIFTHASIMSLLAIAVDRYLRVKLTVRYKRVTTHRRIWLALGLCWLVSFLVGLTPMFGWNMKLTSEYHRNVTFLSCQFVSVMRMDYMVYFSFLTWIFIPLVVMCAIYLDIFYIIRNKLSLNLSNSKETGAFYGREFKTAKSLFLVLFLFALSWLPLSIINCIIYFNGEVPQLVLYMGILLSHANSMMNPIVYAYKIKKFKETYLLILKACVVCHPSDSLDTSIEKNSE
Summary of the method: (§1)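 Competition binding on membranes of cells recombinantly expressing the human receptor (CHO or HEK cells), with tritiated radioligand per subtype: [3H]PSB-603 for A2B, [3H]MSX-2 for A2A, [3H]CCPA for A1, [3H]PSB-11 for A3. Ki ± SEM from n = 3, some from extrapolated curves. Weak binders are reported as % inhibition of radioligand binding at 1 μM.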

Homo sapiens = organism: Homo sapiens; experiment: Selectivity index, ratio of Ki for displacement of [3H]MSX-2 from recombinant human A2A adenosine receptor expressed in CHO cell membranes to Ki for displacement of [3H]PSB-603 from recombinant human A2B adenosine receptor expressed in CHO cell membranes
Adenosine receptor A1 = biological target: T2, Adenosine receptor A1 (Homo sapiens, UniProt P30542); experiment: Displacement of [3H]CCPA from recombinant human A1 adenosine receptor expressed in CHO cell membranes measured after 90 mins in presence of adenosine deaminase by liquid scintillation counting method; summary of the method: as §1
T2 sequence (P30542 whole entry): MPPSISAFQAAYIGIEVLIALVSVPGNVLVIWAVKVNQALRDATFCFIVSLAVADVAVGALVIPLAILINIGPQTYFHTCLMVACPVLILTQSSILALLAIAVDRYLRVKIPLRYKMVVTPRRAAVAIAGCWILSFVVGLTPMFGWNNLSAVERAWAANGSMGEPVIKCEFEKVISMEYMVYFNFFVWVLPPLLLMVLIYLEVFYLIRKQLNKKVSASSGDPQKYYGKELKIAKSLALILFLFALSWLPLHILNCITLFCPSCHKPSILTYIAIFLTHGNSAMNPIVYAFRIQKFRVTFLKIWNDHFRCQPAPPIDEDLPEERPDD

Adenosine receptor A2a = Adenosine receptor A2a (Homo sapiens, UniProt P29274); experiment: Displacement of [3H]MSX-2 from recombinant human A2A adenosine receptor expressed in CHO cell membranes measured after 30 mins in presence of adenosine deaminase by liquid scintillation counting method; summary of the method: as §1
Adenosine receptor A2a, sequence (P29274 whole entry): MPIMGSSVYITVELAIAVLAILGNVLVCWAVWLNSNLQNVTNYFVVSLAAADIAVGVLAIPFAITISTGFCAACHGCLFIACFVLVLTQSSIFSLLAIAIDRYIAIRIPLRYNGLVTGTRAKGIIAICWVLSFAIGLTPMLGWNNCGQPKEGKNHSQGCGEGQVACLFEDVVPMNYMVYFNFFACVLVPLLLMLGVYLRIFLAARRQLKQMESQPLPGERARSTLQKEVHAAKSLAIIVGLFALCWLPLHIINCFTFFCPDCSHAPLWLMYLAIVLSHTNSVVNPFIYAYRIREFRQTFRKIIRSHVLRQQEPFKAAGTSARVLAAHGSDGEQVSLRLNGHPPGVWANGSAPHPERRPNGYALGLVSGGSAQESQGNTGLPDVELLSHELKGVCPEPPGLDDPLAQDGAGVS

[1] = biological target: T3, Adenosine receptor A3 (Homo sapiens) (UniProt P0DMS8); experiment: Displacement of [3H]PSB-11 from recombinant human A3 adenosine receptor expressed in CHO cell membranes at 1 uM measured after 45 mins in presence of adenosine deaminase by liquid scintillation counting method relative to control
T3 sequence (whole entry): T1 sequence (P0DMS8 whole entry)
Summary of the method: (§2)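 Single-point competition binding at human AR subtype membranes, each against its own tritiated radioligand. The test compound is given at 1 μM, and the result is reported as percent inhibition of radioligand binding. The radioligand-specific footnotes give n = 3.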

Adenosine receptor A2b = biological target: T4, Adenosine receptor A2b (Homo sapiens, UniProt P29275); experiment: Displacement of [3H]PSB-603 from recombinant human A2B adenosine receptor expressed in CHO cell membranes measured after 75 mins in presence of adenosine deaminase by liquid scintillation counting method; summary of the method: as §1
T4 sequence (P29275 whole entry): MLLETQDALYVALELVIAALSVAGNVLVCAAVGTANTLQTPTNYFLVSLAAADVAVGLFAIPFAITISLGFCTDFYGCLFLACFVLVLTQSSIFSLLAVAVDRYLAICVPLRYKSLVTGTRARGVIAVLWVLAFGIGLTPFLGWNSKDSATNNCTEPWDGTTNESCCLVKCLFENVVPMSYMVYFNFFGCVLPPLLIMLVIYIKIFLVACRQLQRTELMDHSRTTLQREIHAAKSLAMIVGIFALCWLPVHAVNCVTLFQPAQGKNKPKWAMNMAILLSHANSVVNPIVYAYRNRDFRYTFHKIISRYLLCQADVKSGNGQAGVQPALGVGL

[2] = biological target: T5, Adenosine receptor A1 (Homo sapiens) (UniProt P30542); experiment: Displacement of [3H]CCPA from recombinant human A1 adenosine receptor expressed in CHO cell membranes at 1 uM measured after 90 mins in presence of adenosine deaminase by liquid scintillation counting method relative to control; summary of the method: as §2
T5 sequence (whole entry): T2 sequence (P30542 whole entry)

Ki (Adenosine receptor A3)	Ki (Adenosine receptor A1)	Ki (Adenosine receptor A2a)	inhibition [1]	Ki (Adenosine receptor A2b)	inhibition [2]	Structure (SMILES)	Ratio Ki (Homo sapiens)
> 1000 nM	> 1000 nM	204 nM	32%	0.403 nM	25%	CCCn1c(=O)[nH]c2nc(-c3ccc(S(=O)(=O)N4CCN(c5ccccc5Cl)CC4)cc3)[nH]c2c1=O	510
> 1000 nM	> 1000 nM	108 nM	38%	0.644 nM	14%	CCCn1c(=O)[nH]c2nc(-c3ccc(S(=O)(=O)N4CCN(c5ccc(F)cc5)CC4)cc3)[nH]c2c1=O	170
> 1000 nM	> 1000 nM	293 nM	-2%	7.15 nM	15%	CCCn1c(=O)[nH]c2nc(-c3ccc(S(=O)(=O)N4CCN(c5ccccc5)C(C)C4)cc3)[nH]c2c1=O (stereo not drawn)	40
> 1000 nM	1010 nM	314 nM	30%	7.02 nM	–	CCCn1c(=O)[nH]c2nc(-c3ccc(S(=O)(=O)N4CCN(Cc5ccc(OCCOCCOC)cc5)CC4)cc3)[nH]c2c1=O	50
> 1000 nM	> 1000 nM	77.8 nM	28%	0.153 nM	31%	CCCn1c(=O)[nH]c2nc(-c3ccc(S(=O)(=O)N4CCN(Cc5ccc(Br)cc5)CC4)cc3)[nH]c2c1=O	510
> 1000 nM	205 nM	131 nM	27%	1.28 nM	–	CCCn1c(=O)[nH]c2nc(-c3ccc(S(=O)(=O)N4CCN(Cc5cccc(OC)c5)CC4)cc3)[nH]c2c1=O	100
> 1000 nM	> 1000 nM	143 nM	26%	5.69 nM	15%	CCCn1c(=O)[nH]c2nc(-c3ccc(S(=O)(=O)N4CCN(C(=O)c5ccccc5)CC4)cc3)[nH]c2c1=O	30
> 1000 nM	> 1000 nM	89.5 nM	20%	0.137 nM	28%	CCCn1c(=O)[nH]c2nc(-c3ccc(S(=O)(=O)N4CCN(c5ccccc5Br)CC4)cc3)[nH]c2c1=O	650
> 1000 nM	> 1000 nM	197 nM	-1%	0.616 nM	-3%	CCCn1c(=O)[nH]c2nc(-c3ccc(S(=O)(=O)N4CCN(c5cccc(OC)c5)CC4)cc3)[nH]c2c1=O	320
> 1000 nM	560 nM	241 nM	17%	12.2 nM	–	CCCn1c(=O)[nH]c2nc(-c3ccc(S(=O)(=O)N4CCN(Cc5ccc(OCCO)cc5)CC4)cc3)[nH]c2c1=O	20
> 1000 nM	356 nM	96.7 nM	21%	4.3 nM	–	CCCn1c(=O)[nH]c2nc(-c3ccc(S(=O)(=O)N4CCN(c5ccc(O)cc5)CC4)cc3)[nH]c2c1=O	20
> 1000 nM	> 1000 nM	135 nM	-5%	0.629 nM	25%	CCCn1c(=O)[nH]c2nc(-c3ccc(S(=O)(=O)N4CCN(Cc5ccc(F)c(OC)c5)CC4)cc3)[nH]c2c1=O	220
> 1000 nM	419 nM	140 nM	25%	0.432 nM	–	CCCn1c(=O)[nH]c2nc(-c3ccc(S(=O)(=O)N4CCN(c5ccccc5C)CC4)cc3)[nH]c2c1=O	320
1220 nM	190 nM	52.7 nM	–	18.6 nM	–	CCCn1c(=O)[nH]c2nc(-c3ccc(S(=O)(=O)N(C)C)cc3)[nH]c2c1=O	3
> 1000 nM	113 nM	40.7 nM	31%	0.421 nM	–	CCCn1c(=O)[nH]c2nc(-c3ccc(S(=O)(=O)N4CCN(c5ccc(Cl)c(O)c5)CC4)cc3)[nH]c2c1=O	100
> 1000 nM	334 nM	140 nM	7%	48.2 nM	–	CCCn1c(=O)[nH]c2nc(-c3ccc(S(=O)(=O)N4CCN(C)CC4)cc3)[nH]c2c1=O	3
> 1000 nM	535 nM	35.3 nM	46%	0.215 nM	–	CCCn1c(=O)[nH]c2nc(-c3ccc(S(=O)(=O)N4CCN(c5ccc(Cl)c(OC)c5)CC4)cc3)[nH]c2c1=O	160
> 1000 nM	> 1000 nM	160 nM	12%	1.02 nM	31%	CCCn1c(=O)[nH]c2nc(-c3ccc(S(=O)(=O)N4CCN(Cc5cc(F)cc(OC)c5)CC4)cc3)[nH]c2c1=O	160
> 1000 nM	> 1000 nM	168 nM	23%	6.08 nM	24%	CCCn1c(=O)[nH]c2nc(-c3ccc(S(=O)(=O)N4CCN(c5ccc(OCCO)cc5)CC4)cc3)[nH]c2c1=O	30
> 1000 nM	795 nM	189 nM	17%	0.397 nM	–	CCCn1c(=O)[nH]c2nc(-c3ccc(S(=O)(=O)N4CCN(Cc5cccc(C)c5)CC4)cc3)[nH]c2c1=O	480
> 1000 nM	1040 nM	357 nM	4%	1.69 nM	–	CCCn1c(=O)[nH]c2nc(-c3ccc(S(=O)(=O)N(C)CCc4ccccc4)cc3)[nH]c2c1=O	210
> 1000 nM	492 nM	208 nM	32%	0.244 nM	–	CCCn1c(=O)[nH]c2nc(-c3ccc(S(=O)(=O)N4CCN(Cc5ccc(N=[N+]=[N-])cc5)CC4)cc3)[nH]c2c1=O	850
> 1000 nM	> 1000 nM	93.8 nM	41%	3.55 nM	37%	CCCn1c(=O)[nH]c2nc(-c3ccc(S(=O)(=O)N4CCN(c5ccc(O)c(Cl)c5)CC4)cc3)[nH]c2c1=O	> 30
> 1000 nM	364 nM	122 nM	27%	0.643 nM	–	CCCn1c(=O)[nH]c2nc(-c3ccc(S(=O)(=O)N4CCN(c5ccccc5)CC4)cc3)[nH]c2c1=O	190
> 1000 nM	> 1000 nM	322 nM	28%	4.31 nM	24%	CCCn1c(=O)c2[nH]c(-c3ccc(S(=O)(=O)N4CCN(c5ccc(Cl)cc5)CC4)cc3)nc2n(CC)c1=O	75
> 1000 nM	> 1000 nM	245 nM	15%	0.894 nM	24%	CCCn1c(=O)[nH]c2nc(-c3ccc(S(=O)(=O)N4CCN(Cc5ccc(OC)c(F)c5)CC4)cc3)[nH]c2c1=O	270
